In publication PMC5558615 (ChemMedChem, 2015) one finds stoichiometry N and Kd data, which are given here for 2 compounds.

The target of one assay is saposin B. The assay can be described thus: crystal structure.
The target in assay [1] is T1, saposin B (sapB) (Homo sapiens, UniProt P07602, E263A).
T1 sequence (P07602 195-273 E263A): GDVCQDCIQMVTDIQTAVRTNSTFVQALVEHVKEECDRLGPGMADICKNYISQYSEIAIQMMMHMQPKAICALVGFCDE
Put plainly: ITC, two sets of independent sites fit. Format: binding.

The target in assay [2] is T2, saposin B (sapB) (Homo sapiens, UniProt P07602).
T2 sequence (P07602 195-273): T1 sequence (P07602 195-273 E263A) with A69E
The assay can be described thus: ITC, two sets of independent sites fit. The assay is classed as binding. The procedure, abridged: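 Ligand-into-buffer control titrations were used in the analysis. Integrated heats were plotted against the ligand/sapB dimer molar ratio and fitted to two independent site sets. Strong-site parameters were reported; for the weak set, only n2·K2·ΔH2.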

Positions count from the first letter of the chain named.

For the compound saposin B (natural protein), the stoichiometry N with saposin B is 2.

On to `CCN(CC)CCC[C@@H](C)Nc1ccnc2cc(Cl)ccc12` [chloroquine], for which the figures for the equilibrium dissociation constant (Kd) on saposin B (sapB) [1] and at saposin B (sapB) [2] were 23.1 µM and 31.8 µM, respectively.
